# Results from ChEMBL document CHEMBL1799973, “Design, synthesis, and cytotoxic evaluation of acyl derivatives of 3-aminonaphtho[2,3-b]thiophene-4,9-dione, a quinone-based system” (J Med Chem, 2011).
# Calls of active or inactive are those of the source. The calls are words filed in the database; no cut-off is given here.
# Columns and labels:
# [1] = Antitumor activity against human MDA231 cells after 24 to 48 hrs by MTT assay; type: functional, cell-based; details: MDA-MB-231
# Summary of the method: (§1)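 MTT read-out. Cells grown at 37 °C in DMEM with 10 mM glucose, 10% fetal calf serum, penicillin/streptomycin and 2 mmol/L glutamine. Seeded at 10^5 cells per well and left 24 h to attach, then compound added over a range of concentrations and cells grown 24 or 48 h. MTT at 1 mg/mL for 2 h at 37 °C in the dark, formazan dissolved in DMSO, OD read at 550 nm. Values are % of vehicle control (0.5% DMSO); IC50 by linear and polynomial regression; triplicate.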
# U-937 = assay: Antitumor activity against human U937 cells after 24 to 48 hrs by MTT assay; type: functional, cell-based; summary of the method: as §1
# SW-620 = assay: Antitumor activity against human SW620 cells after 24 to 48 hrs by MTT assay; type: functional, cell-based; summary of the method: as §1
# HT-29 = assay: Antitumor activity against human HT-29 cells after 24 to 48 hrs by MTT assay; type: functional, cell-based; summary of the method: as §1
# COLO 205 = assay: Antitumor activity against human COLO205 cells after 24 to 48 hrs by MTT assay; type: functional, cell-based; summary of the method: as §1
# MDA-MB-435 = assay: Antitumor activity against human MDA-MB-435 cells after 24 to 48 hrs by MTT assay; type: functional, cell-based
# Summary of the method: as §1, with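 “nm.” for “nm. Values are % of vehicle control (0.5% DMSO); IC50 by linear and polynomial regression; triplicate.”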
# SNB-19 = assay: Antitumor activity against human SNB19 cells after 24 to 48 hrs by MTT assay; type: functional, cell-based; summary of the method: as §1
# SK-MEL-28 = assay: Antitumor activity against human SK-MEL-28 cells after 24 to 48 hrs by MTT assay; type: functional, cell-based; summary of the method: as §1
# SF-295 = assay: Antitumor activity against human SF295 cells after 24 to 48 hrs by MTT assay; type: functional, cell-based; summary of the method: as §1
# Caco-2 [2] = assay: Selectivity index, ratio IC50 for undifferentiated human Caco2 cells to IC50 for differentiated human Caco2 cells; type: functional
# Summary of the method: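 Ratio of MTT IC50 in undifferentiated to differentiated Caco-2 cells. MTT conditions: 24 or 48 h exposure, formazan dissolved in DMSO, read at 550 nm, IC50 by regression, triplicate.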
# Caco-2 [3] = assay: Antitumor activity against human undifferentiated Caco2 cells after 24 to 48 hrs by MTT assay; type: functional, cell-based; summary of the method: as §1
# [4] = Antitumor activity against human IGROV cells after 24 to 48 hrs by MTT assay; type: functional, cell-based
# Summary of the method: as §1, with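 “nm.” for “nm. Values are % of vehicle control (0.5% DMSO); IC50 by linear and polynomial regression; triplicate.”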
# Caco-2 [5] = assay: Antitumor activity against human differentiated Caco2 cells after 24 to 48 hrs by MTT assay; type: cell-based; summary of the method: as §1
# Homo sapiens [6] = organism: Homo sapiens; assay: Inhibition of human topoisomerase 2-mediated relaxation of supercoiled pBR322 DNA relaxation at 5 uM after 6 mins by agarose gel electrophoresis
# Summary of the method: (§2)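 Compound at 5 or 10 μM. Run 6 min at 37 °C and stopped with EDTA/SDS/glycerol dye. Products run on 1% agarose in 0.5× TBE at 4 V/cm for 1 h, stained with ethidium bromide, bands quantified.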
# H9c2 = assay: Cardiotoxicity in rat H9c2 cells at 1 uM measured up to 120 hrs by MTT assay; type: toxicity, cell-based; details: h9c2, 120 h
# Summary of the method: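 Rat H9C2 cardiomyoblasts, passages 4–10, grown at 37 °C in DMEM with FBS, glutamine and penicillin/streptomycin. Plated at 2000 cells/well in quadruplicate and given compound at 1 μM for the indicated times. MTT reagent added for 2 h in the incubator, then absorbance read at 570 nm. Data are mean ± SD.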
# Homo sapiens [7] = organism: Homo sapiens; assay: Inhibition of human topoisomerase 2-mediated relaxation of supercoiled pBR322 DNA relaxation at 0.04 to 0.92 uM after 6 mins by agarose gel electrophoresis
# Homo sapiens [8] = organism: Homo sapiens; assay: Inhibition of human topoisomerase 2-mediated relaxation of supercoiled pBR322 DNA relaxation at 10 uM after 6 mins by agarose gel electrophoresis; summary of the method: as §2
# MCF7 = assay: Cytotoxicity against human MCF7 cells; type: functional, cell-based; summary of the method: as §1
SMILES,IC50 (U-937) [µM],IC50 (SW-620) [µM],IC50 [1] [µM],other results
O=C(CN1CCOCC1)Nc1csc2c1C(=O)c1ccccc1C2=O,4.3,10.8,7.1,–
C[C@H](N)C(=O)Nc1csc2c1C(=O)c1ccccc1C2=O,9.1,12.4,> 40,–
COc1cccc2c1C(=O)c1c(O)c3c(c(O)c1C2=O)C[C@@](O)(C(=O)CO)C[C@@H]3O[C@H]1C[C@H](N)[C@H](O)[C@H](C)O1 [DOXORUBICIN],0.93,0.12,1.13,IC50 (HT-29): 1.1 µM; IC50 (COLO 205): 1.5 µM; IC50 (SNB-19): 0.8 µM; IC50 (SK-MEL-28): 0.6 µM; IC50 (SF-295): 4.4 µM; inhibition (Homo sapiens [6]): Active; IC50 (Caco-2 [3]): 6.7 µM; Activity (H9c2): Toxic; inhibition (Homo sapiens [7]): Active; inhibition (Homo sapiens [8]): Active; IC50 (Caco-2 [5]): 0.6 µM
NCCCC[C@H](N)C(=O)Nc1csc2c1C(=O)c1ccccc1C2=O,20,> 40,> 40,–
O=C(CCN1CCOCC1)Nc1csc2c1C(=O)c1ccccc1C2=O,7.2,20.1,10.1,–

# More lines, main results first:
IC50 (U-937) [µM],IC50 (SW-620) [µM],SMILES,IC50 [1] [µM],other results
15.1,18.5,O=C(CO)Nc1csc2c1C(=O)c1ccccc1C2=O,10.1,–
1.7,0.8,NCCC(=O)Nc1csc2c1C(=O)c1ccccc1C2=O.O=C(O)C(F)(F)F,3.7,IC50 (HT-29): 0.6 µM; IC50 (COLO 205): 0.4 µM; IC50 (MDA-MB-435): 0.4 µM; IC50 (SNB-19): 1.6 µM; IC50 (SK-MEL-28): 1.5 µM; IC50 (SF-295): 2.8 µM; Ratio IC50 (Caco-2 [2]): 0.43; IC50 (Caco-2 [3]): 2.6 µM; IC50 [4]: 1.2 µM; IC50 (Caco-2 [5]): 6.1 µM
5.1,4,CCN(CC)CC(=O)Nc1csc2c1C(=O)c1ccccc1C2=O,8.5,–
10.1,4,Nc1csc2c1C(=O)c1ccccc1C2=O,11.3,IC50 (MCF7): 3.2 µM
23.9,20.7,O=C(CCS)Nc1csc2c1C(=O)c1ccccc1C2=O,15.2,–
